{
  "source": "ChEMBL document CHEMBL1139262",
  "about": "“Design, synthesis, and evaluation of 5-sulfamoyl benzimidazole derivatives as novel angiotensin II receptor antagonists” (Bioorg Med Chem, 2008)",
  "key": {"[1]": {"target": "T1, Type-1 angiotensin II receptor A (Rattus norvegicus) (UniProt P25095)", "T1 sequence (whole entry)": "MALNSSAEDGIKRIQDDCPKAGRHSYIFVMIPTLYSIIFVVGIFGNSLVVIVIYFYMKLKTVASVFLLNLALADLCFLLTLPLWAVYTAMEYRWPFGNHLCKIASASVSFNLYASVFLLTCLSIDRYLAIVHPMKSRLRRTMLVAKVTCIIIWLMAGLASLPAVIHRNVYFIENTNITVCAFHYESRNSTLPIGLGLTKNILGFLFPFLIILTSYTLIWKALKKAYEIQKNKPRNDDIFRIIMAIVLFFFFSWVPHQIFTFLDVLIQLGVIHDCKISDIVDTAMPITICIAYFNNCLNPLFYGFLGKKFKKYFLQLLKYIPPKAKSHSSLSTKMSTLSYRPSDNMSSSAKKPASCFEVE", "assay": "(§1) Antagonist activity at AT1 receptor in rat aortic rings", "format": "functional", "how_it_was_run": "(§2)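 Isolated rat aortic ring in 10 ml bath of Krebs–Henseleit at 37 °C, pH 7.4, oxygenated, under 1 g tension. Ang II cumulative curve in 0.5-log steps (1 × 10−10 to 1 × 10−5), repeated after 15 min antagonist exposure at 1, 3 or 10 nmol. Response taken as % of maximal Ang II tension.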"}, "[2]": {"target": "T2, Type-1 angiotensin II receptor A (Rattus norvegicus, UniProt P25095)", "T2 sequence (P25095 whole entry)": "T1 sequence (whole entry)", "assay": "as §1", "format": "functional", "conditions": "read-out: pA2 (converted)", "how_it_was_run": "as §2"}, "[3]": {"system": "Rattus norvegicus", "assay": "Antihypertensive effect in desoxycortisone acetate-induced hypertensive rat assessed as maximum decrease in mean arterial blood pressure at 3 mg/kg, ip after 6 hrs", "format": "functional, Artery", "conditions": "route intraperitoneal", "how_it_was_run": "(§3)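 Hypertension induced by uninephrectomy plus DOCA 40 mg kg−1 sc twice weekly for up to six weeks, with 1.0% NaCl and 0.2% KCl in drinking water; sham rats got tap water. Compound given ip, and mean arterial blood pressure measured 6 h after dosing. Activity expressed as fall in MABP.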"}, "[4]": {"system": "Rattus norvegicus", "assay": "Antihypertensive effect in desoxycortisone acetate-induced hypertensive rat assessed as maximum decrease in mean arterial blood pressure at 5 mg/kg, ip after 6 hrs", "format": "functional, Artery", "conditions": "route intraperitoneal", "how_it_was_run": "as §3"}},
  "data": [
    {"smiles": "CCCCNS(=O)(=O)c1ccc2c(c1)nc(CCCC)n2Cc1ccc(-c2ccccc2C(=O)O)cc1", "values": [
      {"measurement": "pA10", "setting": "[1]", "result": 6.2},
      {"measurement": "Kb", "setting": "[2]", "result": 100, "unit": "nM"},
      {"measurement": "Activity", "setting": "[3]", "result": 47.6, "unit": "mmHg"}
    ]},
    {"smiles": "CCCCc1nc2cc(S(N)(=O)=O)ccc2n1Cc1ccc(-c2ccccc2C(=O)O)cc1", "values": [
      {"measurement": "pA10", "setting": "[1]", "result": 6.1},
      {"measurement": "Kb", "setting": "[2]", "result": 200, "unit": "nM"},
      {"measurement": "Activity", "setting": "[3]", "result": 51.4, "unit": "mmHg"}
    ]},
    {"smiles": "CCCCc1nc2cc(S(=O)(=O)NC3CCCCC3)ccc2n1Cc1ccc(-c2ccccc2C(=O)O)cc1", "values": [
      {"measurement": "pA10", "setting": "[1]", "result": 5.7},
      {"measurement": "Kb", "setting": "[2]", "result": 12.6, "unit": "nM"},
      {"measurement": "Activity", "setting": "[3]", "result": 64.4, "unit": "mmHg"}
    ]},
    {"smiles": "CCCCc1nc2cc(S(=O)(=O)NC)ccc2n1Cc1ccc(-c2ccccc2C(=O)O)cc1", "values": [
      {"measurement": "pA10", "setting": "[1]", "result": 6.3},
      {"measurement": "Kb", "setting": "[2]", "result": 126, "unit": "nM"},
      {"measurement": "Activity", "setting": "[3]", "result": 52.5, "unit": "mmHg"}
    ]},
    {"smiles": "CCCCc1nc2cc(S(=O)(=O)NCC)ccc2n1Cc1ccc(-c2ccccc2C(=O)O)cc1", "values": [
      {"measurement": "pA10", "setting": "[1]", "result": 6.2},
      {"measurement": "Kb", "setting": "[2]", "result": 79.4, "unit": "nM"},
      {"measurement": "Activity", "setting": "[3]", "result": 49.9, "unit": "mmHg"}
    ]},
    {"smiles": "CCCCc1nc2cc(S(=O)(=O)O)ccc2n1Cc1ccc(-c2ccccc2C(=O)O)cc1", "values": [
      {"measurement": "pA10", "setting": "[1]", "result": 5.8},
      {"measurement": "Kb", "setting": "[2]", "result": 251, "unit": "nM"},
      {"measurement": "Activity", "setting": "[3]", "result": 44.7, "unit": "mmHg"}
    ]},
    {"smiles": "CCCCc1nc(Cl)c(CO)n1Cc1ccc(-c2ccccc2-c2nnn[nH]2)cc1", "note": "[LOSARTAN]", "values": [
      {"measurement": "pA10", "setting": "[1]", "result": 7.1},
      {"measurement": "Activity", "setting": "[4]", "result": 58.3, "unit": "mmHg"}
    ]},
    {"smiles": "CCCCc1nc2cc(S(=O)(=O)NCCC)ccc2n1Cc1ccc(-c2ccccc2C(=O)O)cc1", "values": [
      {"measurement": "pA10", "setting": "[1]", "result": 6.4},
      {"measurement": "Kb", "setting": "[2]", "result": 79.4, "unit": "nM"},
      {"measurement": "Activity", "setting": "[3]", "result": 50.2, "unit": "mmHg"}
    ]},
    {"smiles": "CCOc1nc2cccc(C(=O)O)c2n1Cc1ccc(-c2ccccc2-c2nnn[nH]2)cc1", "values": [
      {"measurement": "pA10", "setting": "[1]", "result": 6.7},
      {"measurement": "Kb", "setting": "[2]", "result": 3.16, "unit": "nM"},
      {"measurement": "Activity", "setting": "[4]", "result": 56.2, "unit": "mmHg"}
    ]},
    {"smiles": "CCCCc1nc2ccccc2n1Cc1ccc(-c2ccccc2C(=O)O)cc1", "values": [
      {"measurement": "pA10", "setting": "[1]", "result": 6.7},
      {"measurement": "Kb", "setting": "[2]", "result": 3.16, "unit": "nM"}
    ]},
    {"smiles": "CCCCc1nc2cc(S(=O)(=O)NC(C)(C)C)ccc2n1Cc1ccc(-c2ccccc2C(=O)O)cc1", "values": [
      {"measurement": "pA10", "setting": "[1]", "result": 5.4},
      {"measurement": "Kb", "setting": "[2]", "result": 3.98, "unit": "nM"},
      {"measurement": "Activity", "setting": "[3]", "result": 62.4, "unit": "mmHg"}
    ]},
    {"smiles": "CCCCc1nc2cc(S(=O)(=O)NC(C)C)ccc2n1Cc1ccc(-c2ccccc2C(=O)O)cc1", "values": [
      {"measurement": "pA10", "setting": "[1]", "result": 6.3},
      {"measurement": "Kb", "setting": "[2]", "result": 63.1, "unit": "nM"},
      {"measurement": "Activity", "setting": "[3]", "result": 51.7, "unit": "mmHg"}
    ]}
  ]
}
